From ChEMBL document CHEMBL1806361, “Discovery of potent, selective, and orally bioavailable quinoline-based dipeptidyl peptidase IV inhibitors targeting Lys554” (Bioorg Med Chem, 2011) come the findings set out here.

Data set [1] relates to Canis familiaris. In words: Oral bioavailability in dog at 1 mg/kg by LC/MS/MS. The format is ADME, organism-based, Canis lupus familiaris. The note with it: in vivo. A digest of the protocol:
(§1)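 Compound given orally at 1.0 mg/kg and intravenously at 0.1 mg/kg to rats and dogs. Blood sampled after dosing and spun to plasma. Plasma deproteinized with acetonitrile containing internal standard, then centrifuged. Supernatant diluted in 0.01 M ammonium acetate and spun again before LC/MS/MS quantitation. Values are means and SD of three experiments.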

Data set [2] relates to Rattus norvegicus. Briefly: Oral bioavailability in rat at 1 mg/kg by LC/MS/MS. Type of data set: ADME, organism-based. The note with it: in vivo. A digest of the protocol:
as §1

The nature of data set [3]: Volume of distribution at steady state in rat at 1 mg/kg, po and 0.1 mg/kg, iv by LC/MS/MS. The format is ADME, organism-based. To be noted: in vivo, read-out: Vdss. An outline of the steps: as §1
A short description of data set [4]: Volume of distribution at steady state in dog at 1 mg/kg, po and 0.1 mg/kg, iv by LC/MS/MS. Type of data set: ADME, organism-based, Canis lupus familiaris. The note with it: in vivo, read-out: Vdss. An outline of the steps: as §1
Data set [5] concerns Rattus norvegicus. Briefly: AUC in rat at 1 mg/kg, po by LC/MS/MS. The arrangement: dose 1 mg/kg, route oral. The note with it: in vivo. Type of data set: ADME, organism-based, Plasma. A digest of the protocol:
as §1

Data set [6] is described as follows: Metabolic stability in rat liver microsomes at 1 uM after 60 mins by HPLC with UV detectors in presence of NADPH. Type of data set: ADME, Microsome. To be noted: read-out: Stability. A digest of the protocol: (§2)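 Hepatic microsomes (0.2 mg protein/mL final) and compound (1 µM final) were mixed on ice. Reaction started with NADPH, run 60 min at 37 °C, and stopped with ice-cold acetonitrile. Zero-time controls were quenched before compound addition.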

A short description of data set [7]: Metabolic stability in dog liver microsomes at 1 uM after 60 mins by HPLC with UV detectors in presence of NADPH. Type of data set: ADME, Canis lupus familiaris, Microsome. To be noted: read-out: Stability. A digest of the protocol: as §2
(In general: Microsomes from liver hold many membrane-bound enzymes, among them those of drug oxidation.)

Data set [8] deals with Canis familiaris. Briefly: AUC in dog at 1 mg/kg, po by LC/MS/MS. Details: dose 1 mg/kg, route oral. Type of data set: ADME, organism-based, Canis lupus familiaris, Plasma. The note with it: in vivo. An outline of the steps:
as §1

Data set [9] is described as follows: Metabolic stability in human liver microsomes at 1 uM after 60 mins by HPLC with UV detectors in presence of NADPH. The format is ADME, Microsome. The note with it: read-out: Stability. An outline of the steps:
as §2

Data set [10] is described as follows: Solubility of the compound in water at pH 6.8 by HPLC analysis. Type of data set: physicochemical.

By AUC is commonly meant the area under the concentration-time curve, a measure of exposure. As usually defined, the solubility is how much of the substance goes into solution per volume. For `Cc1ccc(-c2c(CN)c(CC(C)C)nc3ccc(N4CC(=O)NCC4=O)cc23)cc1.Cl.Cl`, the figures for the F in the data set on Canis familiaris [1] and in the data set on Rattus norvegicus [2] were 49.2% and 8%, respectively. In addition, the Vd in data set [3] stood at 10.7 L/kg; in data set [4], 1.49 L/kg. The AUC in the data set on Rattus norvegicus [5] stood at 28.5 ng·h/mL; with Canis familiaris [8], 1410 ng·h/mL. Moreover, the microsomal CLint at 1 µM in [6] amounted to 96 µL/min/mg; in data set [7], 2 µL/min/mg; in data set [9] it was 16 µL/min/mg. Besides, the solubility in [10] is greater than 5000 µg/mL.
